Source: PubChem
Shown are actives, neighbours in structure and some others; about 1.7% of the full set was active somewhere.
NTR1 agonist – activates human neurotensin receptor 1 | P30989 | NTR1-U2OS beta-arrestin-GFP spot imaging, agonist mode | activation, % at 20 µM | 0.17% of 330,000 active | AID 493036;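 active = activation at or above 40% of the spot to cytoplasm intensity ratio, with at least 20 cells analyzed; inconclusive = wells under 20 cells, flagged as cytotoxic or low count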
Target sequence (P30989 whole entry, looked up): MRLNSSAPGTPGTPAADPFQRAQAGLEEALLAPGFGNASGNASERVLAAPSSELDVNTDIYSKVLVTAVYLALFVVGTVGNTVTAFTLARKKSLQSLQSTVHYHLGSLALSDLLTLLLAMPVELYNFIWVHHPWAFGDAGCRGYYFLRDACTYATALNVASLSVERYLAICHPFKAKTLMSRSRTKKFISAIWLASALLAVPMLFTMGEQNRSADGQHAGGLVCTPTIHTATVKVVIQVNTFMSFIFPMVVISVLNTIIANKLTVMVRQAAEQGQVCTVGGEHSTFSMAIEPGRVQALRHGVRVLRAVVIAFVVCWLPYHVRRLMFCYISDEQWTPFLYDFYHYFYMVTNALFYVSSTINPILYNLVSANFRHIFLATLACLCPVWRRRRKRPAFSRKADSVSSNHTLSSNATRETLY
SR-BI DiI inh – inhibitors of mouse SR-BI mediated HDL lipid uptake; Q61009; AID 488896; inhibition, % at 12.5 µM; 0.96% of 320,000 active; ldlA[mSR-BI] CHO cells, DiI-HDL uptake fluorescence, 3 h;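 active = mean replicate inhibition of at least 70% and a set share of replicates each scoring 70 or more; inconclusive = meets just one of the two criteria; inactive = fails both criteria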
SR-BI DiI-HDL act – activators of SR-BI mediated HDL lipid uptake. 0.096% of 320,000 active. AID 504775. activation, % at 12.5 µM. CHO ldlA[mSR-BI] cells, DiI-HDL uptake fluorescence, 3 h; 100 = double the neutral-control signal;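 active = mean replicate activation of at least 60% and every replicate at or above 60%; inconclusive = mean or all-replicate condition met, but not both; inactive = mean below 60% and not all replicates reaching 60%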
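material = CHO ldlA[mSR-BI] cells | medium = Ham's F12 with 0.5% BSA, HEPES 25 mM, pH 7.4 | reagent = fluorescent DiI-HDL, 10 µg/mL final | compound dosing = single-point compound dose | incubation = 3 h, 37 °C | measured by = bottom-read fluorescence, 550/595 nm | measure = HDL uptake via cellular fluorescence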
V-ATPase pH – alters yeast V-ATPase proton transport; S. cerevisiae, pHLuorin cytosolic pH fluorescence; response, % at 10 µM; 0.37% of 350,000 active; AID 504577; in the data active = response mostly above about 7.3%, no sharp cut-off; inactive = mostly below about 5.4%; also: actives read high
CaV13 ICDI inh – Disruptors of the CACNA1D IQ motif to Ca2+-dependent inactivation inhibitor domain association, primary screening, Förster resonance energy transfer in intact living …; HEK cells, CFP/YFP FRET ICDI-IQ, plate reader, 10 min; percent FRET-ratio fall versus neutral wells; inhibition, % at 12.3 µM; 0.098% of 340,000 active; AID 743397;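 active = mean replicate inhibition of at least 30% and at least 1% of replicates passing that level; inconclusive = only one of the two criteria is met; inactive = neither criterion is met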
Vif imaging – HIV Vif inhibition | 0.35% of 340,000 active | HEK293T cells, Vif self-association by quenched fluorescence, imaging, 24 h | inhibition, % at 7.49 µM; in the data active = inhibition above about 50%, passing the limit was not always enough; inconclusive = no clear call, values can overlap the other calls; inactive = below about 31%
Large screens that a line does not name were inactive.

O=C(NC1CCCCC1)C1CC(=O)N(c2cccc([N+](=O)[O-])c2)C1 (stereo not given)	none
Cn1c(SCC(=O)NCc2cccs2)nnc1-c1ccncc1	Vif imaging 59
CCOc1ccccc1NC(=O)c1cc(Cl)ccc1NC(=O)c1ccco1	SR-BI DiI inh 80.8 (no result: Vif imaging)
CCOC(=O)c1c(C)[nH]c(C(=O)N/N=C\c2ccccc2O)c1C	SR-BI DiI inh 84.9 (no result: NTR1 agonist)
O=C(CNc1ccccc1)N/N=C/c1cc([N+](=O)[O-])ccc1N1CCCC1	SR-BI DiI inh 73.1 (no result: CaV13 ICDI inh)
COc1ccccc1C1C2=C(CC(C)(C)CC2=O)N(CC(=O)O)C2=C1C(=O)CC(C)(C)C2	CaV13 ICDI inh 36
CCOC(=O)C1=C(C)NC(C)=C(C(=O)OCC)C1C	none
O=C(NNC(=O)c1ccccc1OCc1ccccc1)c1ccccc1O	SR-BI DiI inh 114 (no result: CaV13 ICDI inh)
CC1CCN(C(=O)COC(=O)Cc2c[nH]c3ccccc23)CC1	V-ATPase pH 13.1 (no result: Vif imaging)
CSc1nc2nc3c(cn2n1)C(=O)CC(c1ccccc1)C3 (stereo not given)	none (no result: CaV13 ICDI inh)
CC(Sc1nnc(COc2ccc(Cl)cc2)o1)C(=O)Nc1ccc(N2CCOCC2)cc1 (stereo not given)	none
Cc1ccc(Nc2c([N+](=O)[O-])c(=O)n(C)c3ccccc23)cc1C	SR-BI DiI inh 71.2
O=c1c(-c2ccco2)nc2ccccc2n1C(c1ccccn1)c1nc2ccccc2[nH]1 (stereo not given)	none (no result: NTR1 agonist, SR-BI DiI inh, SR-BI DiI-HDL act, V-ATPase pH, Vif imaging)
CCOc1cc(C(=O)Nc2cccc(C(C)=O)c2)ccc1OCC(=O)N1CCCCC1	SR-BI DiI inh 74.4
Cc1noc(C)c1CSCC(=O)Nc1cc(S(=O)(=O)N2CCCCC2)ccc1OC(C)C	none
COc1ccccc1CCC(=O)NCCCn1ccc2ccccc21	none (no result: SR-BI DiI inh, SR-BI DiI-HDL act)
CC1=Nn2c(nnc2-c2ccccc2F)SC1	V-ATPase pH 15
Cc1[nH]n(-c2ccc(Br)cc2)c(=O)c1/C=N/NC(=O)c1ccccc1	SR-BI DiI inh 136.4
CCOc1ccc(C2C(C(=O)OC)=CN(CCOC)C=C2C(=O)OC)cc1	none
CCCCOC(=O)c1ccc(-c2ccc(/C=N/NC(=S)NCC)o2)cc1	SR-BI DiI inh 88 (no result: Vif imaging)
Cc1cc(C)c(S(=O)(=O)N2CCN(S(=O)(=O)N3CCOCC3)CC2)c(C)c1	Vif imaging 67.6
COc1ccc(OC)c2sc(NC(=O)c3ccc(Br)s3)nc12	none
CC1CC(C)CN(C(=O)COC(=O)c2ccc(N3CCCC3=O)cc2)C1 (stereo not given)	none
CSCCC(NC(=O)c1ccc(Cl)cc1Cl)C(=O)N1CCN(C(=O)c2ccccc2)CC1 (stereo not given)	SR-BI DiI inh 77.8 (no result: NTR1 agonist)
O=C(NNC(=O)c1ccco1)c1csc(N2CCOCC2)n1	none
COc1ccc(C2C3=C(CC(C)(C)CC3=O)N(C)C3=C2C(=O)CC(C)(C)C3)cc1	CaV13 ICDI inh active
CCn1c(/C=C/c2ccc(F)cc2)nc2ccccc2c1=O	Vif imaging 59.6
Cc1nc2n(n1)C(O)c1cc([N+](=O)[O-])ccc1S2 (stereo not given)	none (no result: SR-BI DiI inh, SR-BI DiI-HDL act, V-ATPase pH, CaV13 ICDI inh, Vif imaging)
Cc1cc(C)n(-c2ccc(C(=O)Nc3nc4ccccc4s3)cc2)n1	SR-BI DiI inh 70.1 (no result: CaV13 ICDI inh)
CCCCCc1cc(=O)oc2c(C(CCN3CCCCC3)c3cc(OC)c(OC)c(OC)c3)c(OC)cc(OC)c12 (stereo not given)	SR-BI DiI-HDL act 62
O=C(C=Cc1ccccn1)c1ccccc1	Vif imaging 70 (no result: NTR1 agonist)
COc1ccc(Cl)cc1NC(=O)C1CCN(C(=O)C2CC(=O)N(c3ccc(C)cc3)C2)CC1 (stereo not given)	SR-BI DiI inh 89
Cc1ccsc1C(=O)OCC(=O)N1CC(C)CC(C)C1 (stereo not given)	none
COc1ccc(NC(=S)N2CCN(C/C=C/c3ccccc3)CC2)cc1	none
O=C(c1cc(-c2ccccc2O)on1)N1CCCCCC1	Vif imaging 74 (no result: SR-BI DiI inh, SR-BI DiI-HDL act)
CC(NC(=O)c1ccc(NC(=O)CC2SC(N3CCCC3)=NC2=O)cc1)c1ccc(F)cc1 (stereo not given)	none
COc1ccccc1/C=N/NC(=O)c1ccc(=O)n(C)c1	none
COc1ccc(Cl)cc1C(=O)Nc1cccnc1	Vif imaging 53.4
CCS(=O)(=O)N1Cc2ccccc2CC1C(=O)N(C)Cc1ccc(OC)c(F)c1 (stereo not given)	V-ATPase pH 15
N#Cc1ccc(C23CC4(C2)[C@H](CN(Cc2cccnc2)[C@@H]4c2ccccc2)C3c2ccccc2)cc1 (stereo not given in full)	none
CC(C)CCNC(=O)CCc1nnc(COc2ccccc2)o1	Vif imaging 86 (no result: NTR1 agonist)
NC(=O)c1c(NC(=O)COC(=O)c2ccc(S(=O)(=O)Nc3ccccc3)cc2)sc2c1CCCC2	SR-BI DiI inh 95
Cn1nc(C(F)(F)F)c2cc(C(=O)Nc3ccc(Cl)cc3)sc21	SR-BI DiI inh 82.7
COc1cccc(-c2cc(C(=O)Nc3nc4ccccc4s3)c3ccccc3n2)c1	SR-BI DiI inh 88.3 (no result: CaV13 ICDI inh)
CC(=O)Oc1cccc(N2C(=O)c3cccc4c([N+](=O)[O-])ccc(c34)C2=O)c1	Vif imaging 118.4
CC(=O)NC(Cc1ccc(O)cc1)C(=O)NN (stereo not given)	none
CCOC(=O)C1(Cc2cccc(OC)c2)CCN(CC(O)CO)CC1 (stereo not given)	none
CCOC(=O)c1c(NC(=S)Nc2cccc(C)c2)sc2c1CC(C)(C)SC2	SR-BI DiI inh 86.9
Cc1[nH]n(-c2ccccc2)c(=O)c1/C=N/Nc1nncc(-c2ccccc2)n1	SR-BI DiI inh 91.2
CCOc1ccccc1-c1nc(-c2ccc(NC(=O)c3ccc(Br)o3)cc2)no1	none (no result: SR-BI DiI inh, SR-BI DiI-HDL act, V-ATPase pH, CaV13 ICDI inh, Vif imaging)
CC1=NN(C(=O)c2ccccc2Cl)C(O)(c2ccccc2)C1 (stereo not given)	none
COc1ccc(C)cc1NC(=O)C(=O)NNC(=O)COc1ccc(Cl)cc1	none
C=CCN1C(=O)/C(=C2/Sc3ccccc3N2C)SC1=Nc1c(C)n[nH]c1C	none (no result: CaV13 ICDI inh)
CCOC(=O)C1(CCCc2ccccc2)CCN(C2CCSCC2)CC1	none (no result: NTR1 agonist, Vif imaging)
CCN1C(=O)/C(=C2/Sc3ccccc3N2CC)S/C1=N\c1ncn[nH]1	SR-BI DiI inh 74
Cc1cc(C)n(-c2ccc(C(=O)Nc3cccc([N+](=O)[O-])c3)cc2)n1	SR-BI DiI inh 79.8
Cc1ccc(C(=O)N/N=C/c2cc(Br)ccc2O)cn1	SR-BI DiI inh 75
ON(CCc1ccncc1)Cc1ccccc1	none (no result: NTR1 agonist)
CC1(C(=O)N2CCC(CO)(Cc3cccc(C(F)(F)F)c3)CC2)CC1	SR-BI DiI inh 85.2
COC(=O)C1=C(C)N(Cc2cccc(C(F)(F)F)c2)C(=NCC2CC2)NC1c1ccc(F)cc1 (stereo not given)	none (no result: NTR1 agonist, SR-BI DiI inh, SR-BI DiI-HDL act, V-ATPase pH, Vif imaging)
COc1ccc(NC(=O)c2ccccc2Oc2ccccc2)c(OC)c1	none
COc1cc(/C=N/NC(=O)c2ccc(N(C)S(=O)(=O)c3ccccc3)cc2)cc(OC)c1OC	none
